# Screens from PubChem.
# APP 5'UTR act: APP 5'UTR luciferase reporter activation; hit rate 1% among 190,000; activation, % at 2 µM; AID 1276; SH-SY5Y APP 5'UTR luciferase reporter, luminescence; zero percent = DMSO vehicle wells;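 active = activation above a set limit, based on mean plus 3 SD of controls, cut at about 140% in these data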
# STAT1 activator: increases IFN-gamma driven STAT1 reporter signal; NIH 3T3 STAT1-luciferase reporter, luminescence; 100% = IFN-gamma alone, no compound; activation (% of control), % at 5.5 µM; hit rate 2.6% among 200,000; AID 932;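 active = activation above the screen-wide mean activation plus 3 SD, cut at about 130% in these data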;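 note: raw ratio to IFN-gamma control signal so 100% means no change and 0% no light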
# FLuc inh counter: Photinus pyralis luciferase inhibition counter-screen; P08659; ATPLite firefly luciferase biochemical luminescence, 10 min; inhibition, % at 10 µM; hit rate 1.5% among 200,000; AID 1006;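 active = inhibition above about 50% when tested at 10 µM, limit read from the data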
# Target sequence (P08659 whole entry, looked up): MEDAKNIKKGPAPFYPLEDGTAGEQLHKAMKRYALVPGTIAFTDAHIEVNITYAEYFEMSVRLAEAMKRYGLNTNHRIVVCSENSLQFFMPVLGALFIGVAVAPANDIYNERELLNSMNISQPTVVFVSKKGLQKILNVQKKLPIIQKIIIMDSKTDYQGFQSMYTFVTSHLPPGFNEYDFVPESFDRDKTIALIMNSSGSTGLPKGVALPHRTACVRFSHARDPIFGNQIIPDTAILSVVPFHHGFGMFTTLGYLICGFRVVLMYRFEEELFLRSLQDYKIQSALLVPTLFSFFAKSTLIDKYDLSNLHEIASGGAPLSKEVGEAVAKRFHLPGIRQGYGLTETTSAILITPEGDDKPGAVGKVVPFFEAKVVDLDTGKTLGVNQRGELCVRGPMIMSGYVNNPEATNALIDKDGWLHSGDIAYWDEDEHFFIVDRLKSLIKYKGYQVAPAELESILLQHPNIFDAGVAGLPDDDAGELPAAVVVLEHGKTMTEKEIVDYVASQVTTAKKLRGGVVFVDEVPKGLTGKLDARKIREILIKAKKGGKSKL
# FLuc act counter: affects firefly luciferase, flagging false hits in luciferase stimulation screens; 200,000 tested, under 10 active; AID 1027; activation factor at 10 µM; ATPlite luciferase biochemical, luminescence, 10 min; 0 = ATP-free wells, 1 = DMSO control; P08659;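 active = luciferase activation factor, scaled between plate controls, of at least 2 with compound at 10 µM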
#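 Material: Luciferase/luciferin reagent mix | Doses: Test compounds dosed from 2 mM stocks in 100% DMSO | Timing: 10 min incubation after luciferase reagent addition, room temperature | Measured by: Luminescence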
# NF-kB expr up: compounds increasing NF-kB expression in human neuronal cells; hit rate 1.6% among 190,000; fold change at 12.5 µM; NF-kB reporter expression; active compounds read high; in the data active = fold change above about 3.3
# Active calls of the source: *; / = no result given. A selection: hits, their analogues and other compounds. The true share with any hit is near 4.3%.
SMILES,APP 5'UTR act,STAT1 activator,FLuc inh counter,FLuc act counter,NF-kB expr up
O=C(Nc1ccc2c(c1)OCCO2)c1ccco1,93,128,50*,0.5,2.2
Cc1ccc(-c2csc(/C(C#N)=C(\O)CCl)n2)cc1,107,140*,19,0.8,1.6
O=C(Oc1ccc(-c2cnc3ccccc3n2)cc1)c1cccc([N+](=O)[O-])c1,116,118,-4,1,1.9
O=C(CSc1nnc(-c2cccc(Cl)c2)o1)Nc1ccc2c(c1)OCCO2,159*,107,-4,1,1.8
O=[N+]([O-])c1ccc(Nc2ccc3ccccc3c2)nc1,30,133*,-2,1,1.9
CC(CCCC(C)(C)O)NCc1cn[nH]c1-c1ccc2c(c1)OCO2 (stereo not drawn),12,88,-1,1,1.4
CN(C)CCCN(C(=O)/C=C/c1cccs1)c1nc2c(F)cccc2s1,29,99,4,1,5.4*
CCOc1ccc2nc(NC(=O)CSc3ccc(Cl)cc3)sc2c1,-14,97,-4,1,1.1
CC(C)c1ccc(-n2cnn(-c3ncccc3[N+](=O)[O-])c2=O)cc1,140*,122,54*,0.5,8.6*
CN(C)c1ccc(NC(=O)c2sc(SCC(=O)Nc3nccs3)nc2N)cc1,77,108,55*,0.5,0.88
Nc1[nH]nc2nc3ccccc3cc12,5,106,6,0.9,1.1
Nc1n[nH]c(N)c1N=Nc1ccc2c(c1)OCO2,1,132*,35,0.6,1.8
CNc1nc(-c2ccccc2)[n+](-c2ccc(C)cc2)s1,11,118,89*,0.1,1.8
Clc1ccc(-c2csc(Nc3ccccc3)[n+]2Cc2ccco2)c(Cl)c1,38,140*,0,1,0.96
C=C(C)C1CC=C(C)/C(=N/NC(=O)c2ccoc2C)C1 (stereo not drawn),29,138*,-4,1,1.3
Cc1ccccc1NC(=O)Nc1ccccc1C(N)=O,-11,106,2,1,1
Cc1ccc(C(=O)NCC(=O)NCC(=O)OCc2ccc(F)cc2)cc1,32,102,-1,1,1
Cc1ccccc1N=C1Nc2ccccc2CS1,105,126,35,0.6,4.6*
Cc1ccc(-n2c(C)cc(C3=NNC(=NC4CC4)SC3)c2C)cc1C,155*,122,63*,0.4,0.58
Cc1ccc(C2=NN(C(=O)CN3C(=O)c4ccccc4S3(=O)=O)C(c3ccco3)C2)cc1 (stereo not drawn),-8,104,-2,1,0.81
Cc1cc(=O)oc(C)c1C(=O)NCCCN1CCN(c2ccccc2F)CC1,-4,100,-3,1,1.1
COc1ccc(/C=C/C(=O)NC2=NCCS2)cc1OC,14,132*,13,0.9,1.4
CCc1ccccc1NC(=S)N(CCc1ccncc1)C(C)C,4,104,-5,1,0.97
Nc1ccc(C#Cc2ccccc2)cc1,7,130*,7,0.9,1.5
CN1C/C(=C\c2ccc(N3CCOCC3)cc2)C(=O)/C(=C/c2ccc(N3CCOCC3)cc2)C1,4,101,-4,1,1.1
SMILES,APP 5'UTR act,STAT1 activator,FLuc inh counter,FLuc act counter,NF-kB expr up
C/C(=N/NC(=O)CNS(=O)(=O)c1ccc(C)cc1)c1cccc([N+](=O)[O-])c1,-1,104,0,1,0.97
Cc1cc(C(=O)COC(=O)C2=NNC(=O)CC2)c(C)n1-c1ccccc1,12,97,64*,0.4,0.96
N/C(=N\OC(=O)CCCc1ccccc1)c1cccnc1,17,109,50*,0.5,1.1
CCOC(=O)C1(CCCc2ccccc2)CCN(C(=O)C2CCCN(C(N)=O)C2)CC1 (stereo not drawn),16,96,-5,1,1.1
Cc1ccc(-c2nnn(CC(=O)Nc3ccccc3-c3ccccc3)n2)c(-n2cnnn2)c1,-1,85,-4,1,1.1
O=C1COc2ccc(C(=O)/C=C/c3ccccc3)cc2N1,6,98,10,0.9,3.3*
CC(=O)/C(N=Nc1ccc2c(c1)OCCO2)=C(\C)O,16,82,30,0.7,2
CS(=O)(=O)c1cnc2c(S(=O)(=O)c3ccccc3)cnn2c1N,9,100,-4,1,1
Cc1ccoc1C(=O)N1CCCCC1C(=O)O (stereo not drawn),24,95,-4,1,1.4
COc1ccc(-c2nnc(SCC(=O)c3ccc[nH]3)o2)cc1,94,106,24,0.8,4.7*
COc1ccc2c(c1OC)C(=O)N(c1cccc(C)c1)C2,41,135*,84*,0.2,5.2*
CCNC(=S)NNC(=O)c1cc(-c2cccc(OCC)c2)nc2ccccc12,-1,100,58*,0.4,1.2
Oc1ccccc1CNc1ccc(Br)cn1,71,112,2,1,5.4*
COC(=O)CCC(=O)c1oc2ccc(OC)cc2c1N,-64,111,56*,0.4,1.8
O=C(CSc1nnc(SCc2ccc(Cl)cc2)s1)c1ccc2c(c1)OCO2,6,101,-4,1,1.3
Cc1ccc(-c2ccc(SCC(=O)Nc3ccc4c(c3)OCCO4)nn2)cc1,13,107,57*,0.4,1.5
CC1(C)CC2(CCO1)OC(=O)CC2C(=O)Nc1ccccc1Cl (stereo not drawn),-7,106,-6,1.1,0.99
Cc1ccccc1C(=O)Nc1ccc(Cl)cn1,68,129*,18,0.8,2.5
CSc1ncccc1C(=O)OCc1ccc(C#N)cc1,12,106,-4,1,1.1
Cc1ccc(C(=O)/C=C/Nc2cccc(O)c2)cc1,138*,92,96*,0,13*
C=CCn1c2ccccc2c2nnc(SC(CC)C(=O)Nc3sc4c(c3C#N)CCCC4)nc21 (stereo not drawn),-5,92,-5,1,0.9
COc1cccc(-c2cc(C(F)(F)F)n3nc(N)nc3n2)c1,-10,99,-8,1.1,1.2
Cc1cccc(N/C=C/C(=O)c2cccs2)c1C,212*,128,92*,0.1,4.1*
COc1ccccc1-c1cc(C(=O)NCCc2ccccc2)no1,51,120,12,0.9,3.8*
Cc1ccc(S(=O)(=O)NC(=O)Nc2cc(C)ccc2F)cc1,-10,98,0,1,1.1
SMILES,APP 5'UTR act,STAT1 activator,FLuc inh counter,FLuc act counter,NF-kB expr up
COc1ccc(NC(=O)c2oc3ccccc3c2C)c(OC)c1,65,109,0,1,1.8
C/C(=N\NC(=O)c1cc(-c2ccncc2)nc2ccccc12)c1ccc(OC(F)F)cc1,-12,110,-1,1,0.9
O=c1[nH]n(Cc2ccccc2)c(=O)c2ccccc12,3,109,-4,1,4.9*
Cc1cc(S(=O)(=O)Nc2cc(C)c(O)c(C)c2)c(C)s1,-3,99,2,1,0.71
Cc1c(Cl)cccc1NC(=S)N1CCC(C(N)=O)(N2CCCCC2)CC1,-12,97,-8,1.1,1.2
COc1ccc(N=Nc2[nH]c3ccc(C)cc3c2O)cc1,19,114,-3,1,1.2
COc1ccc2nc(NCc3ccccc3)[nH]c2c1,18,121,18,0.8,1.7
O=C(Oc1ccc(-c2cn3c(n2)SCC3)cc1)c1ccccc1,15,110,18,0.8,2.1
